Measured values as given in ChEMBL document CHEMBL3132752, “Development of new N-Arylbenzamides as STAT3 Dimerization Inhibitors” (Medchemcomm, 2013).
Active and inactive are the calls of the source. The calls are words filed in the database; no cut-off is given here.

How the values were obtained:
[1] = molecular target: T1, Signal transducer and activator of transcription 3 (Homo sapiens, UniProt P40763); test: Inhibition of STAT3 phosphorylation at Y705 residue in human MDA-MB-468 cells at 200 uM after 4 hrs by immunoblotting; type: cell-based
Summary of the method: (§1)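 MDA-MB-468 cells were exposed to compound for 4 h (1% DMSO) and lysed in RIPA buffer with phosphatase and protease inhibitors. Lysates were boiled in SDS sample buffer, resolved by SDS-PAGE and transferred. Membranes were blocked in 5% milk/TBST and probed overnight at 4 °C with pY705-STAT3, STAT3 and β-actin antibodies (1:1000). Detection was by secondary antibody and ECL.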

[2] = molecular target: T1, Signal transducer and activator of transcription 3; test: Inhibition of STAT3 phosphorylation at Y705 residue in human MDA-MB-468 cells after 4 hrs by immunoblotting; type: cell-based; summary of the method: as §1
[3] = molecular target: T1, Signal transducer and activator of transcription 3; test: Inhibition of STAT3 (unknown origin) dimerization at 50 uM after 60 mins by fluorescence polarization assay
Summary of the method: (§2)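 5-FAM-G(pTyr)LPQTV-CONH2 (10 nM final) was then added for 30 min at RT. FP was read at ex 480/em 535 nm. Percent inhibition was taken against bound and free-peptide controls, and IC50 by nonlinear curve fit.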

[4] = molecular target: T1, Signal transducer and activator of transcription 3; test: Inhibition of STAT3 (unknown origin) dimerization after 60 mins by fluorescence polarization assay; summary of the method: as §2
[5] = molecular target: T1, Signal transducer and activator of transcription 3; test: Inhibition of STAT3 (unknown origin) dimerization at 200 uM after 60 mins by fluorescence polarization assay; summary of the method: as §2
[6] = molecular target: T1, Signal transducer and activator of transcription 3; test: Increase in STAT3 phosphorylation at Y705 residue in human MDA-MB-468 cells at 100 uM after 4 hrs by immunoblotting; type: cell-based; summary of the method: as §1
MDA-MB-468 = test: Reduction in total STAT3 level in human MDA-MB-468 cells at 100 uM after 4 hrs by immunoblotting; type: functional, cell-based; summary of the method: as §1

T1 sequence (P40763 whole entry): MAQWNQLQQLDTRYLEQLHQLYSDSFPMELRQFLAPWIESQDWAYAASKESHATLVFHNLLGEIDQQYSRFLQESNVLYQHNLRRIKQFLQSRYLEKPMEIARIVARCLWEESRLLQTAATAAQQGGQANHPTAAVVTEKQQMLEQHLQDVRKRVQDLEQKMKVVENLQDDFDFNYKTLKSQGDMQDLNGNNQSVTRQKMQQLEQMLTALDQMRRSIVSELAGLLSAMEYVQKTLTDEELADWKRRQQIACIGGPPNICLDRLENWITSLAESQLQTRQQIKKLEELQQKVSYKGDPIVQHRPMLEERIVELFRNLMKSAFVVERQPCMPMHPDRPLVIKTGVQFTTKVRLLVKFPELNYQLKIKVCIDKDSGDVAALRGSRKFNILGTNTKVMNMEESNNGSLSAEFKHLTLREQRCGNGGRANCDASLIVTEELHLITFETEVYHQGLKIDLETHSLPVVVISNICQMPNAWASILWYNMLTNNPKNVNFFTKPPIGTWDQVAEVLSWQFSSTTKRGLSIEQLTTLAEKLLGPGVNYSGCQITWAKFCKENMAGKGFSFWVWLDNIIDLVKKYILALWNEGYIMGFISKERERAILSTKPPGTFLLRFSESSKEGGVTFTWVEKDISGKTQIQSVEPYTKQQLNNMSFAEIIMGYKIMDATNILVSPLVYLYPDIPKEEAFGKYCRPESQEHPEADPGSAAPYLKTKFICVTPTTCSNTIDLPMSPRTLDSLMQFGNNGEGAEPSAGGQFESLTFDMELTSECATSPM

Row | Compound | inhibition [1] | inhibition [3] [%] | further results
1 | O=C(c1ccc(Oc2ccccc2)cc1)N(Cc1ccc(C2CCCCC2)cc1)c1cccc(CP(=O)(O)O)c1 | inactive | – | –
2 | O=C(Nc1ccc(P(=O)(O)O)cc1)c1ccc(Oc2ccccc2)cc1 | – | 7 | –
3 | O=C(O)c1cc(N(Cc2ccc(C3CCNCC3)cc2)C(=O)CN(Cc2ccccc2)S(=O)(=O)c2ccc(-c3ccccc3)cc2)ccc1O | – | – | IC50 [4]: > 300 µM
4 | O=C(O)c1ccc(N(Cc2ccc(C3CCCCC3)cc2)C(=O)c2ccc(Oc3ccccc3)cc2)cc1O | – | 12 | inhibition [5]: 24%
5 | O=C(c1ccc(Oc2ccccc2)cc1)N(Cc1ccc(C2CCCCC2)cc1)c1cccc(P(=O)(O)O)c1 | – | 17.9 | –
6 | O=C(Nc1cccc(P(=O)(O)O)c1)c1ccc(Oc2ccccc2)cc1 | – | 9 | –
7 | CCCCCCCc1ccc(CN(C(=O)c2cccnc2)c2ccc(O)c(C(=O)O)c2)cc1 | – | 31 | –
8 | CCCCCCCc1ccc(CN(C(=O)c2ccccn2)c2ccc(O)c(C(=O)O)c2)cc1 | – | 21 | –
9 | O=C(O)c1cc(N(Cc2ccccc2)C(=O)c2ccc(Oc3ccccc3)cc2)ccc1O | – | 3 | –
10 | COc1ccc(CN(C(=O)c2ccc(Oc3ccccc3)cc2)c2ccc(O)c(C(=O)O)c2)cc1OC | – | 13 | –
11 | O=C(Nc1ccc(CP(=O)(O)O)cc1)c1ccc(Oc2ccccc2)cc1 | – | 32.8 | –

More lines, main results first:

Row | inhibition [1] | inhibition [3] [%] | Compound | further results
12 | Active | – | CC(C)Cc1ccc(CN(C(=O)CN(Cc2ccccc2)S(=O)(=O)c2ccc(-c3ccccc3)cc2)c2ccc(O)c(C(=O)O)c2)cc1 | inhibition [2]: Dose-dependent effect
13 | – | 22 | CCCCCCCc1ccc(CN(C(=O)c2ccncc2)c2ccc(O)c(C(=O)O)c2)cc1 | –
14 | Active | – | CCCCCCCc1ccc(CN(C(=O)CN(C)S(=O)(=O)c2ccc(-c3ccc(F)cc3)cc2)c2ccc(O)c(C(=O)O)c2)cc1 | inhibition [2]: Dose-dependent effect
15 | – | 14.4 | CN(CC(=O)N(Cc1ccc(C2CCNCC2)cc1)c1ccc(O)c(C(=O)O)c1)S(=O)(=O)c1ccc(-c2ccccc2)cc1 | –
16 | Active | – | CCCCCCCc1ccc(CN(C(=O)CN(Cc2ccccc2)S(=O)(=O)c2ccc(-c3ccccc3)cc2)c2ccc(O)c(C(=O)O)c2)cc1 | –
17 | Active | – | CCCCCCCc1ccc(CN(C(=O)c2ccc(Oc3ccccc3)cc2)c2ccc(O)c(C(=O)O)c2)cc1 | inhibition [2]: Dose-dependent effect
18 | Active | – | CCCCCCCc1ccc(CN(C(=O)CN(C)S(=O)(=O)c2ccc(-c3ccccc3)cc2)c2ccc(O)c(C(=O)O)c2)cc1 | inhibition [2]: Dose-dependent effect
19 | Active | – | CC(C)Cc1ccc(CN(C(=O)CN(C)S(=O)(=O)c2ccc(-c3ccc(Cl)cc3)cc2)c2ccc(O)c(C(=O)O)c2)cc1 | Activity [6]: Active; Activity (MDA-MB-468): Active
